SKN-1 inh: C. elegans SKN-1 inhibition. C. elegans VP596 Pgst-4::GFP/RFP ratio, acrylamide-induced, 24 h. inhibition, % at 21.8 µM. 360,000 tested, 0.49% active;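 active means interference check ratio from 0.5 to 1.5 plus GFP to RFP signal ratio inhibition reaching or exceeding a fixed threshold, cut at about 30% in these data, passing the limit was not always enough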
T cell HTS: T cell immune modulators affecting CD8 T cell-vesicle binding; response (vesicle binding), % at 7 µM; 2C CD8+ T cell-vesicle binding, flow cytometry; active compounds read low; 330,000 tested, 0.068% active;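 active means response, share of CD8 T cells binding vesicles, and their 90th percentile fluorescence all below set limits, cut at about 80% in these data, passing the limit was not always enough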;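 further: values below 100% mean blocked vesicle binding to the CD8+ T cells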
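Benchmarks: naked versus QL9-loaded vesicles / Assay system: purified 2C TCR transgenic mouse naive CD8+ T cells / Technique: high-throughput flow cytometry with anti-B7-1 and anti-CD8 staining / Timing: Cell–vesicle co-incubation 1.5 h at 37 °C, staining 20 min on ice / Read-out: percent CD8+ FL2 mean versus row control / Probe or stimulus: QL9-loaded Drosophila micro-vesicles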
Rin1-Abl PPI inh: inhibitors of human Rin1-Abl protein interaction | P00519+Q13671 | TR-FRET Rin1/Abl binding, biochemical | inhibition, % at 7.35 µM | 360,000 tested, 0.4% active; in the data active means inhibition above about 5%, passing the limit was not always enough
Rce1 inhib: blocks yeast Ras-converting enzyme | 290,000 tested, 0.27% active | calls only | Q03530 | AID 2563 | yeast membranes, quenched prenylated peptide cleavage fluorescence;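 active means fall in fluorescence gain of 50% or more versus controls, with final raw signal at or below 3038400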;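 further: plate controls were neutral control wells for no effect and wells lacking membranes for full effect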
Target sequence (Q03530 whole entry, looked up): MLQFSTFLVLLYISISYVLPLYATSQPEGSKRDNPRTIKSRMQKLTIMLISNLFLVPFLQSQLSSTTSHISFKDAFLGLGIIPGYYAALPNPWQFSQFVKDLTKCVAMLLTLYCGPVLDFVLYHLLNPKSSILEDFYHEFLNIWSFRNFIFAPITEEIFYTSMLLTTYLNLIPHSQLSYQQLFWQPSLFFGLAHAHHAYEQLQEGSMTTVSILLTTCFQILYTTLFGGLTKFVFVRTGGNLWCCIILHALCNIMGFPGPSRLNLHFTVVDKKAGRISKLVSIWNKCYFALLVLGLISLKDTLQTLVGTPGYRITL
GRK2 aptamer HTS: blocks RNA aptamer binding to human GRK2; inhibition of aptamer binding, % at 10 µM; bead flow cytometry, FAM-aptamer displacement from GRK2; P25098; 330,000 tested, 0.59% active;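 active means inhibition of aptamer binding above 40%, roughly 3 SD of noise, on plates passing a quality check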;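 further: median bead fluorescence of bound FAM aptamer so fluorescent compounds give negative values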
Myeloid diff MLP: promotes myeloid progenitor differentiation; calls only at 10 µM; AID 624256; 360,000 tested, 1% active; ER-HoxA9 myeloid progenitors, lysozyme-GFP differentiation, flow cytometry;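 active means normalized GFP-positive differentiation at or above the plate's own cutoff, the solvent-only control mean plus 3 SD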;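 further: cells exposed to compound for four days before flow analysis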
GRK2 inh confirm: human GRK2 inhibition confirmation, cherry pick 1. shares compounds with GRK2 aptamer HTS. bead-bound GRK2, FAM-aptamer displacement, flow cytometry. aptamer displacement, % at 10 µM. 2,000 tested, 4% active. AID 504451;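 active means aptamer displacement above 40%, near three times the noise of non-fluorescent compounds, on plates passing quality checks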;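 further: negative values mostly reflect intrinsic compound fluorescence rather than true enhancement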
Aptamer quench SP: quenches fluorescent RNA aptamer, GRK2 hit artifact; 2,000 tested, under 10 active; shares compounds with GRK2 aptamer HTS; fluorescence response (% of DMSO), % at 10 µM; AID 504580; Carboxyfluorescein RNA aptamer on beads, flow cytometry quenching; active compounds read low;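 active means compounds that quench the bead-bound fluorescent RNA probe, cutting fluorescence to under half of the solvent control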;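 further: counterscreen run without GRK2 so only probe quenching by compound is measured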
* = called active by the depositor; i = inactive; ? = inconclusive; / = no result given; + = active, no number. Only some compounds are listed: those with a hit (about 2.6% of all), similar ones and a draw of the others.

SMILES | SKN-1 inh | T cell HTS | Rin1-Abl PPI inh | Rce1 inhib | GRK2 aptamer HTS | Myeloid diff MLP | others
COc1ccc(CN2CCCC(C(=O)c3cccc(Cl)c3)C2)cc1 (stereo not given) | 43* | 598 | -2 | i | 1 | i
CC1(C)OC(c2ccccc2)=C/C(=C/C=C2C(=O)NC(=S)NC2=O)O1 | / | 175 | / | i | 48* | / | GRK2 inh confirm=22;Aptamer quench SP=107
COc1cc(/C=C/c2nc3ccccc3c(=O)n2-c2ccccc2O)ccc1O | 14 | 474 | 0 | i | 48* | i | GRK2 inh confirm=-42;Aptamer quench SP=106
O=c1[nH]c2ccccc2n1C1CCN(C(CCc2ccccc2)c2nnnn2C2CCCC2)CC1 (stereo not given) | 6 | / | 11 | / | / | i
CCOc1ccc(N2C(=O)/C(=C/c3ccco3)C(=O)NC2=S)cc1 | 4 | 158 | 2 | i | 20 | i
CCCCn1nnnc1C(CC)N1CCC2(CC1)C(=O)NCN2c1ccccc1 (stereo not given) | 4 | / | 5 | / | / | i
COc1ccc(C(=O)CC(c2ccc(OC)c(OC)c2)c2c(O)c3ccccc3oc2=O)cc1OC (stereo not given) | 2 | / | 3 | / | / | i
CCOC(=O)[C@]12Cc3cc(Cl)ccc3[C@H]1N(CC(=O)OC)C(=O)c1ccccc12 | -1 | / | / | / | / | i
Cc1ccsc1C(=O)C1CCCN(Cc2cnc(N3CCOCC3)s2)C1 (stereo not given) | 7 | 396 | 3 | i | 0 | i | GRK2 inh confirm=0;Aptamer quench SP=102
CCN1C(=O)CC(=O)N(CC)C1=S | 11 | / | -3 | / | / | i
CC1C=CCCC12C(=O)NC(=O)NC2=O (stereo not given) | 17 | / | -3 | / | / | i
Cc1ccc(-c2cc(-c3ccccc3)cc(-c3ccccc3)[n+]2-c2ccccc2)cc1 | 1 | 462 | 2 | + | 0 | ?
CCN1CCC2(CC1)NC(CO)(CO)CO2 | 4 | 330 | 2 | i | 48* | i | GRK2 inh confirm=-1;Aptamer quench SP=91
O=[N+]([O-])c1ccc(C[n+]2c(-c3ccccc3)cc(-c3ccccc3)cc2-c2ccccc2)cc1 | -23 | 452 | 0 | + | 0 | i
CC(C)(C)C(=O)O[C@H]1CC[C@@]2(C)C(=CC(=O)C3C2CC[C@]2(C)C(=O)CCC32)C1 (stereo not given in full) | 16 | 210 | -1 | / | 1 | i
Cn1cc(C=C2C(=O)NC(=O)NC2=O)c2ccccc21 | -4 | 223 | -1 | i | 0 | i
Cc1ccc2c(c1)C1CN(C)CCC1N2C(=O)/C=C/c1ccc2c(c1)OCO2 (stereo not given) | -8 | 186 | -1 | i | 64* | i | GRK2 inh confirm=-7;Aptamer quench SP=97
COC(=O)NC(=S)Nc1ccccc1NC(=S)NC(=O)OC | 1 | / | 1 | / | / | i
CN1C2CCC1/C(=C/c1ccccn1)C(=O)/C2=C\c1ccccn1 | -13 | 209 | 2 | / | 92* | ? | GRK2 inh confirm=2;Aptamer quench SP=110
CC12CCC(O)CC1CCC1C2CCC2(C)C(C(=O)CO)CCC12 (stereo not given) | -7 | / | 2 | / | / | i
CCc1nc2ccc(N3CCN(C)CC3)cc2nc1CC | -6 | 142 | -4 | i | 100* | i | GRK2 inh confirm=-3;Aptamer quench SP=99
C#C[C@]1(O)CCC2C3C(=O)C=C4C(Cl)=CCC[C@]4(C)C3CC[C@@]21C (stereo not given in full) | 20 | / | 0 | / | / | i
COC(=O)C1=C(c2ccccc2OCc2ccccc2)C[C@@H]2CC[C@H]1N2C(=O)NC1CCN(Cc2ccccc2)CC1 | 9 | 303 | -2 | / | 0 | +
COc1c(OP2(=S)OCC(C)(C)CO2)cnn(C2CCCCC2)c1=O | 12 | / | 0 | / | / | i

Assay outcomes (PubChem BioAssay)
